Rows were chosen to be rich in hits. Some 5.8% of all compounds tested hit in one or more screens of this group.
FAK inh: inhibitors of human focal adhesion kinase. Q05397. biochemical FAK kinase activity assay. inhibition, %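 (tested at 7 µM)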. 97,000 compounds, 0.84% hits. AID 727; in the data active = inhibition above about 19%
Cav3 T inh: inhibitors of human Cav3.2 T-type calcium channel; AID 449739; 100,000 compounds, 4% hits; O95180; Cav3.2-expressing cells, Fluo-4 calcium fluorescence FDSS; active compounds read low; B-score at 10 µM;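 active = single-dose well whose peak fluorescence ratio is a statistical outlier from its plate by either plate-standardised score or position-corrected B-score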
PTK2B oligo ant: Pyk2 (human) oligomerization antagonism; Q14289; Q293 cells, Pyk2 FERM NanoBiT luminescence; active compounds read low; z-score (the deposit names both 25 µM and 10 µM); 99,000 compounds, 0.83% hits; AID 1347419;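 active = Z-score of -3 or lower, scaled per plate to the spread of control and sample wells; inactive = z-score above -3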;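 also: negative z-score means lost luminescence so less FERM oligomerization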
PLK1 PBD inh: Plk1 (human) PBD binding inhibition; AID 693; Plk1 PBD phosphopeptide binding, fluorescence polarization; inhibition, %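 (tested at about 20 µM)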; P53350; 97,000 compounds, 0.13% hits; in the data active = inhibition above about 34%, passing the limit was not always enough
Target sequence (P53350 whole entry, looked up): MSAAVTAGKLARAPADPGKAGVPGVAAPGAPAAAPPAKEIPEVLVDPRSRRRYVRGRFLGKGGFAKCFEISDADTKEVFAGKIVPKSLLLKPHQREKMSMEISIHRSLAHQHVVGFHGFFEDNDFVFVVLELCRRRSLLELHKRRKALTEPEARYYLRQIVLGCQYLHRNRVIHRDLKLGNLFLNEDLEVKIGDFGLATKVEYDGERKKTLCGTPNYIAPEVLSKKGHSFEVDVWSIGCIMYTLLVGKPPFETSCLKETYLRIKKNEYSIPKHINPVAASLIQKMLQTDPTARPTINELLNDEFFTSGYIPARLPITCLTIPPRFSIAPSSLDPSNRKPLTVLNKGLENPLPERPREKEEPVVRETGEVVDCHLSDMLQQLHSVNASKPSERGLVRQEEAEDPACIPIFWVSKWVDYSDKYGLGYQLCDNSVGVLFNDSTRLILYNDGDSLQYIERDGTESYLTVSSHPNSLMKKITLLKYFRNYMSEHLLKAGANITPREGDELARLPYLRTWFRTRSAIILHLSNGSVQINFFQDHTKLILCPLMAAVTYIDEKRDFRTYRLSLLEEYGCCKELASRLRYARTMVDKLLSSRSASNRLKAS
HIV Rev-RRE inh: inhibitors of HIV-1 Rev-RRE RNA interaction; P05866; Rev peptide-RRE RNA binding, FRET; inhibition, % at 8 µM; 97,000 compounds, 0.79% hits; AID 704;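 active = inhibition above the screen-wide mean plus 3 SD, cut at about 35% in these data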
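Assay system: Rev peptide and RRE RNA, both fluorescently labelled; times: 5 min preincubation and 15 min binding, 25 °C; detection: FRET, ex 480 nm, em 540 and 671 nm; read-out basis: % inhibition from 671/540 nm acceptor-to-donor ratio, scaled between controls; benchmarks: DMSO low control, neomycin B high control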
PLK1 kinase inh: inhibitors of human PLK1 kinase. P53350. recombinant PLK1 kinase, TR-FRET peptide phosphorylation. inhibition, % at 10 µM. 97,000 compounds, 0.53% hits;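 active = inhibition of 50% or more in the single-concentration screen; inactive = inhibition below 50%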
A number is an active result; . = inactive; / = no result given; [ ] = another dose, or the depositor's remark.

SMILES	FAK inh	Cav3 T inh	PTK2B oligo ant	PLK1 PBD inh	HIV Rev-RRE inh	PLK1 kinase inh
O=C1c2ccccc2CN1CCSC(=S)N1CCOCC1	/	/	.	/	/	/
O=S(=O)(NCCc1csc(-c2cccnc2)n1)c1ccc(Cl)s1	.	.	/	.	.	.
COc1ccc(N2CCN(C(=O)CCc3ccc(S(=O)(=O)NC(C)C)cc3)CC2)cc1	.	.	.	.	.	.
C=CCc1cccc2cc(C(=O)N(CC)CC)c(=O)oc12	.	.	.	.	.	.
CCOC(=O)N1CCN(C(=O)c2ccccc2Oc2ccccc2)CC1	.	/	.	.	.	.
CCOC(=O)C1=C(C)NC(=O)NC1c1cn(-c2ccccc2)nc1-c1cccs1 (stereo unspecified)	/	.	.	/	/	/
COC(=O)CNC(=O)C(C)NC(=O)CNC(=O)OCc1ccccc1 (stereo unspecified)	.	.	.	.	.	.
O=C(NCCCN1CCCC1=O)c1ccccc1NS(=O)(=O)c1ccc(Br)cc1	.	.	.	.	.	.
CN1CCN(C(=O)c2c(NC(=O)c3ccco3)sc3c2CCC(C(C)(C)C)C3)CC1 (stereo unspecified)	.	.	-4.6	.	.	.
CN1c2ccccc2C(C)(C)[C@]12C=Cc1cc(O)ccc1O2	.	.	.	.	.	.
Cc1cc(NC(c2ccc(Cl)cc2)c2ccc3cccnc3c2O)no1 (stereo unspecified)	.	-4.1	.	.	.	.
CCCCN(CC)CCCNC(=O)Cn1nc(Cc2cccnc2)c2ccccc2c1=O	.	.	.	.	.	.
CN(Cc1ccccc1)C(=O)CCSc1nc(-c2ccc3c(c2)OCO3)cc(C(F)(F)F)n1	.	-6.75	.	.	.	.
COc1ccc(NC(=O)Nc2nccs2)cc1	.	.	.	.	.	.
O=C(COc1cccc2ccccc12)N1CCN(c2ccccc2)CC1	.	/	.	.	.	.
N=c1n(Cc2ccccc2)c2ccccc2n1CC(O)COc1ccccc1 (stereo unspecified)	.	-4.93	.	.	.	.
CCCNS(=O)(=O)c1ccc(OCC(=O)Nc2ccccc2F)cc1	.	.	.	.	.	.
COc1ccccc1-c1cc(C(=O)N/N=C/C=C/c2ccccc2[N+](=O)[O-])c2ccccc2n1	.	-4.07	.	.	.	.
Nc1ccccc1C(=O)N(Cc1ccccc1)Cc1ccccc1	.	-5.75	.	.	.	.
COc1cc2c(cc1OC)C1=C(C#N)CN(CC(=O)O)CN1CC2	.	/	/	.	.	61.3
Cc1c(C(=O)NCCCN2CCOCC2)sc2ncnc(N3CCN(c4ccccc4)CC3)c12	/	.	.	/	/	/
CC(C)=NN/C(N)=N/C(=S)Nc1ccc(C)cc1	/	/	.	/	/	/
COc1ccccc1CNc1cc(CSc2ccc(Cl)cc2)nc(C)n1	.	.	.	.	.	.
O=C(CN1C(=O)c2ccccc2C1=O)OC(C(=O)c1ccc(Cl)cc1)c1ccccc1 (stereo unspecified)	.	.	.	.	.	.
Nn1c(Nc2ccccc2)nc2ccccc2c1=O	.	.	.	.	.	59.2
SMILES	FAK inh	Cav3 T inh	PTK2B oligo ant	PLK1 PBD inh	HIV Rev-RRE inh	PLK1 kinase inh
COC(=O)CNC(=O)Cc1c(F)cccc1Cl	.	.	.	.	.	.
CCNc1c2c3c(cccc3n(C)c1=O)C(=O)c1ccccc1-2	.	-9.2	/	.	142[fluorescence artefact?]	.
CC(=O)Nc1cccc(NC(=O)CSc2ncc(-c3ccc(Cl)cc3)n2Cc2ccco2)c1	.	-3.8	-3.7	.	.	.
CCC(Cc1ccccc1)NC(=O)C1CCC(CNc2c(N3CCCC3)c(=O)c2=O)CC1 (stereo unspecified)	.	.	/	.	.	.
COc1ccc(-n2ncc(S(=O)(=O)c3ccccc3)c2-c2ccc(Cl)cc2)cc1	.	-6.7	-3.3	.	.	.
O=c1/c(=C\c2ccc(O)cc2)sc2n1C(c1ccccc1)C(c1ccccc1)=NN=2 (stereo unspecified)	.	.	.	.	41	.
CCN(C(=O)CSc1ncccc1C(=O)OC(C)C)c1cccc(C)c1	.	-5.6	.	.	.	.
COC(=O)C1=C(C)N(CCCC(=O)O)C(=O)NC1c1ccccc1OS(=O)(=O)c1ccc([N+](=O)[O-])cc1 (stereo unspecified)	/	.	/	/	/	/
N#Cc1cn(CC(=O)N2CCc3ccccc3C2)c2ccccc12	.	.	.	.	.	.
COc1ccc(C2(O)CC3CCC(C2)N3c2nc(C)cc(C)c2C#N)cc1 (stereo unspecified)	.	.	-3	.	.	.
C=CCSc1nnc2c(n1)OC(c1c(C)[nH]n(-c3ccccc3)c1=O)Nc1ccccc1-2 (stereo unspecified)	.	.	.	.	.	.
O=C(COc1cccc2ccccc12)N1c2ccccc2CCc2ccccc21	.	-6.65	.	.	.	.
Cc1ccc(C(=O)CC2(O)C(=O)N(C)c3ccccc32)o1 (stereo unspecified)	.	/	/	.	.	63
Cc1ccc(N(CC(O)COCc2ccco2)S(=O)(=O)c2ccc(C)cc2)cc1 (stereo unspecified)	.	.	.	.	.	.
CCOc1ccccc1N1C(=O)c2ccc(C(=O)Nc3cccnc3)cc2C1=O	.	-2.94	/	.	.	.
CCCC(=O)N(CCN(C(=O)CCC)c1ccccc1)c1ccccc1	.	-4.1	.	.	.	.
CCOc1cc2nc(-c3ccc(OC)c(OC)c3)nc(N3CC(C)OC(C)C3)c2cc1OC (stereo unspecified)	.	/	/	.	.	.
COc1ccc(OC)c(/C(O)=C/C(=O)C(=O)Nc2cc(C)cc(C)c2)c1	.	-9.1	.	.	.	.
CCOC(=O)CN1C(=O)N[C@@H](c2ccco2)C(C(=O)OC)=C1C	/	.	/	/	/	/
Cc1ccc(-c2nnn(CC(=O)N3c4ccccc4CCc4ccccc43)n2)cc1	.	.	.	.	.	.
CCCCNC(=O)CC(C(=O)N1CCc2ccccc21)n1ccnc1 (stereo unspecified)	.	.	.	.	.	.
Cc1c(C)n(C(=O)CN2CCC(C)CC2)c2ccccc12	.	.	.	.	.	.
CC(=O)c1cccc(-n2nnnc2SCC(=O)Nc2cccc(NC(=O)c3ccco3)c2)c1	.	.	.	.	.	.
CCN(CC(=O)Nc1cccc(OC)c1)C(=O)C1CCN(C(=O)Nc2ccccc2)CC1	.	.	.	.	.	.
CCc1cc(/C(Cc2csc(C)n2)=N/O)c(O)cc1O	.	-5.2	.	.	.	.
COCCNc1nc(-c2cc(C(=O)Nc3ccccc3)on2)cc(C(C)C)n1	/	.	/	/	/	/
Cc1ccc(S(=O)(=O)NCCC(=O)NCc2ccco2)cc1	/	/	.	/	/	/

High-throughput results (PubChem)
